13 compounds from PubChem BioAssay can be followed below.

As usually defined, the viability is a read-out of living cells in per cent, often relative to untreated cells. For orientation: inhibition means the drop in the measured response relative to a control, in per cent.

Test [1] in a line: Her2 expression decrease, cell viability multiplex – SKBR3 breast tumor cells, AlphaScreen, ATP viability, primary screen (AID 461;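 active = Her2 level under about 52% in both replicate screens, with viability over 70% of control, limit read from the data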;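 for Her2 level: lower value means less Her2 protein in the cells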;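 for viability: percent of carrier control wells set as 100% viability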). As to conditions: SKBR3 Her2 protein level, 18-24 h, measured here: SKBR3 viability, ATP luminescence, at 10 µM. For orientation: Alpha assays give light when donor and acceptor beads are brought close together.
Test [2] deals with Receptor tyrosine-protein kinase erbB-2 (Homo sapiens) (UniProt P04626). The description is as above. Conditions: 18-24 h, at 10 µM, stronger effect = lower value.
Chain of Receptor tyrosine-protein kinase erbB-2 (Homo sapiens) (P04626 whole entry, looked up): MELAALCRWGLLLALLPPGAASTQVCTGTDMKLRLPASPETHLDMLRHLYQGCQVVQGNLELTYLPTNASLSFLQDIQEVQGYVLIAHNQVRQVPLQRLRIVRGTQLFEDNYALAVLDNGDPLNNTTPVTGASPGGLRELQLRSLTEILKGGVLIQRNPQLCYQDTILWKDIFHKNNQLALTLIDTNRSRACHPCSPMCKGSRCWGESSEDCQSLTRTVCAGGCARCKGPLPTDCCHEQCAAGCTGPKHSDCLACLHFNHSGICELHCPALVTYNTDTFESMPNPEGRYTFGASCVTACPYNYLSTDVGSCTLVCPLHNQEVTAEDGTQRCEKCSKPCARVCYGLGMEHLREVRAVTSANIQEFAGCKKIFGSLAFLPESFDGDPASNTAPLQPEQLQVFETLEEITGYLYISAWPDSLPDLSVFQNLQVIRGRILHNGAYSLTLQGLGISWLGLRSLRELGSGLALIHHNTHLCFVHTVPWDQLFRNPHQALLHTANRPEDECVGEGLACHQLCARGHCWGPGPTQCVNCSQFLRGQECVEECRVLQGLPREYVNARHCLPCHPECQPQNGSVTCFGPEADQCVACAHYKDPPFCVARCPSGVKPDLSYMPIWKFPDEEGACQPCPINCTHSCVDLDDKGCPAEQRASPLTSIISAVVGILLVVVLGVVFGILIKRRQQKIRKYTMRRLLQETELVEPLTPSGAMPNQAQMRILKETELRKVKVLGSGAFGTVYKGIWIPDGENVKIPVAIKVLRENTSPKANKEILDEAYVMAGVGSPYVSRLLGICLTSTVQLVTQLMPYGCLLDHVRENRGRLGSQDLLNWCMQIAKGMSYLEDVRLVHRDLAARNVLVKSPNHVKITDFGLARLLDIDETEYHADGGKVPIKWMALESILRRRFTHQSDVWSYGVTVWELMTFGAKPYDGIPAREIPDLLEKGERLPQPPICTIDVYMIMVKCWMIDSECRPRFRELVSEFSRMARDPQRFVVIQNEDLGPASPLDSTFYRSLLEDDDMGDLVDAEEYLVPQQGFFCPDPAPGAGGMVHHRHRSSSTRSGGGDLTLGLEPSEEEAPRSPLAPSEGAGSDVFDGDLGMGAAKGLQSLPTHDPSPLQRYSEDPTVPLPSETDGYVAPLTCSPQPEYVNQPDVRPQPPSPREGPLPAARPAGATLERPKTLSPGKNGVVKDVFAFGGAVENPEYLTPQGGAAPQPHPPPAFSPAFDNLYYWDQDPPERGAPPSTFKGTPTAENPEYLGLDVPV
Test [3] can be described thus: reduced viability of SK-BR-3 breast cancer cells – cell-based, 24 h, human, pilot screen (AID 572;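 active = viability at or below 10% of carrier control in both of two separate runs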;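 note: compound exposure lasted between 18 and 24 h rather than exactly 24 h; 100% = carrier-treated control wells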). Conditions: SK-BR-3 viability, CellTiter-Glo luminescence, at 10 µM, stronger effect = lower value. (Cellular ATP, detected with luciferase, serves as a proxy for viable cell number.)
Test [4] in a line: HUVEC growth inhibition – cell-based, human, primary screen (AID 575;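 active = viability at or below 30% in both replicate assays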;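 note: 100% = median of untreated cell wells with 0.1% DMSO on each plate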). As to conditions: HUVEC proliferation, CellTiter-Glo luminescence, 72 h; at 10 µM; stronger effect = lower value. A digest of the protocol:
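Test system: primary human umbilical vein endothelial cells; medium: endothelial basal medium with 2% FBS plus growth supplements; dosing: 10 µM compound only; times: 72 h treatment at 37 °C; signal: CTG luminescence; read-out: % viability relative to median vehicle-well signal on each plate; control set: vehicle and MePR control wells; plate: 384-well, collagen-coated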

Test [5] in a line: H69AR cell proliferation blockers – human, duplicate replicates, primary screen (AID 580;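 active = viability at or under a set limit in both replicates, limit being median viability minus 3 SD, cut at about 48% in these data, passing the limit was not always enough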;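 note: 100% = mean luminescence of untreated wells and 0% = no signal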). Conditions: H69AR lung tumor cells viability, ATP luminescence, 72 h; at 10 µM; stronger effect = lower value.
A short description of test [6]: MRP1 drug-resistance reversers in H69AR cells – cell-based, doxorubicin co-treatment, pilot screen (AID 601). As to conditions: CellTiter-Glo, 72 h, at 10 µM; for differential viability (reversal): stronger effect = higher value.
Test [7] in a line: yeast transport mutant growth inhibition pilot in 384-well plates, post-Golgi transport modulator project (AID 636; in the data active = inhibition above about 31%). Conditions: absorbance 615 nm, about 18 h, stronger effect = higher value.
Test [8] in a line: growth suppression of yeast trafficking mutant, preliminary HTS, modulators of trafficking downstream of Golgi apparatus project, 1536-format plate, OD 615 nm (AID 637; in the data active = inhibition above about 30%). As to conditions: yeast transport mutant growth, absorbance 615 nm, 18 h; stronger effect = higher value.
Setting [9] is: H69AR cells + 2 uM doxorubicin, measured here: viability with 2 uM doxorubicin, stronger effect = lower value.
Setting [10] is: H69AR cells, compound alone cytotoxicity.

Active and inactive are the calls of the source.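 Rule for the calls, unless noted: active = viability loss from added drug above about 55%, and viability with drug at most 40%, in both replicates (limit read from the data, passing the limit was not always enough); inconclusive = both conditions met in only one replicate; inactive = neither replicate meets both conditions.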

Take `CCn1c(C(Cc2ccccc2)NC(=O)COC)nc2ccccc21` (stereo not given): the viability in test [1] is 102%; in test [3], 102% (inactive); in test [4] it was 102% (inactive); in test [5] it was 87.4% (inactive); in test [6] (setting [9]), 78.6%; in test [6] (setting [10]), 87.4%. The Her2 level in test [2] was 92% (inactive). For the same compound, the differential viability (reversal) in test [6] (H69AR cells + 2 uM doxorubicin) was 8.84% (inactive). For the same compound, the inhibition in test [7] was -6.13% (inactive); in test [8] it was 4% (inactive).

For the compound `CCOc1ccc(C2C(C(=O)OC)=CN(CCOC)C=C2C(=O)OC)cc1`, the viability in test [1] was 106%; in test [3] it was 106% (inactive); in test [4], 90% (inactive); in test [5] it was 97.3% (inactive); in test [6] (setting [9]), 99.2%; in test [6] (setting [10]), 97.3%. In test [2], the Her2 level is 109% (inactive). The differential viability (reversal) in test [6] (H69AR cells + 2 uM doxorubicin) was -1.94% (inactive). In addition, the inhibition was 0.64% (inactive) in test [7] and -1.33% (inactive) in test [8].

In the case of `Cc1ccccc1N1CC(c2nc3ccccc3[nH]2)CC1=O` (stereo not given), the viability in test [1] is 102%; in test [3], 102% (inactive); in test [4] it was 87.7% (inactive); in test [5], 96.1% (inactive); in test [6] (setting [9]) it was 96.7%; in test [6] (setting [10]), 96.1%. The Her2 level in test [2] is 91.5% (inactive). Also, the differential viability (reversal) in test [6] (H69AR cells + 2 uM doxorubicin) was -0.615% (inactive). Further, the inhibition in test [7] was -0.92% (inactive); in test [8], -5.71% (inactive).

As for `O=C(O)c1cccc(NC(=O)C2C3C=CC(C3)C2C(=O)OCC(F)(F)C(F)F)c1` (stereo not given), the viability in test [1] is 102%; in test [3], 102% (inactive); in test [4] it was 94% (inactive); in test [5], 89% (inactive); in test [6] (setting [9]) it was 88.3%; in test [6] (setting [10]) it was 89%. Further, the Her2 level in test [2] was 91.5% (inactive). In test [6] (H69AR cells + 2 uM doxorubicin), the differential viability (reversal) was 0.695% (inactive). The inhibition in test [7] is -5.79% (inactive); in test [8], -1.33% (inactive).

In the case of `CCOC(=O)N1CCC(N2C(=O)c3ccccc3C2Nc2cccnc2)CC1` (stereo not given), the viability in test [1] is 91.5%; in test [3], 91.5% (inactive); in test [4], 112% (inactive); in test [5], 85.7% (inactive); in test [6] (setting [9]), 85.6%; in test [6] (setting [10]) it was 85.7%. For the same compound, in test [2], the Her2 level was 104% (inactive). Besides, the differential viability (reversal) in test [6] (H69AR cells + 2 uM doxorubicin) was 0.11% (inactive). Moreover, the figures for the inhibition in test [7] and in test [8] were -2.05% (inactive) and -3% (inactive), respectively.

Regarding `COc1ccc(S(=O)(=O)NCc2ccc(C(=O)O)cc2)cc1`, the viability in test [1] is 102%; in test [3], 102% (inactive); in test [4] it was 107% (inactive); in test [5], 95.8% (inactive); in test [6] (setting [9]), 106%; in test [6] (setting [10]) it was 95.8%. For the same compound, the Her2 level in test [2] is 99% (inactive). The differential viability (reversal) in test [6] (H69AR cells + 2 uM doxorubicin) was -10.6% (inactive). Moreover, the results for the inhibition in test [7] and in test [8] were -3.77% (inactive) and -3.33% (inactive), respectively.

Turning to `COc1ccc(CCNc2oc(-c3ccco3)nc2C#N)cc1`, the viability in test [1] is 95%; in test [3], 95% (inactive); in test [4] it was 96.7% (inactive); in test [5], 94.6% (inactive); in test [6] (setting [9]), 98.3%; in test [6] (setting [10]), 94.6%. In addition, the Her2 level in test [2] is 81.5% (inactive). In test [6] (H69AR cells + 2 uM doxorubicin), the differential viability (reversal) is -3.7% (inactive). The inhibition was -3.07% (inactive) in test [7] and 3.93% (inactive) in test [8].

For `CCOc1ccc(OCC)c(NC(=O)C2CCN(S(=O)(=O)c3cnc[nH]3)CC2)c1`, the viability in test [1] was 95.5%; in test [3] it was 95.5% (inactive); in test [4], 96.2% (inactive); in test [5], 111% (inactive); in test [6] (setting [9]) it was 100%; in test [6] (setting [10]), 111%. Besides, the Her2 level in test [2] was 99% (inactive). Also, in test [6] (H69AR cells + 2 uM doxorubicin), the differential viability (reversal) was 11.1% (inactive). The inhibition in test [7] is -2.37% (inactive); in test [8], -2.74% (inactive).

Consider `Cn1c(=O)[nH]c(=O)c2c1nc(NCCCn1ccnc1)n2Cc1ccccc1`, for which the viability was 89% in test [1]; 89% (inactive) in test [3]; 97.9% (inactive) in test [4]; 95.8% (inactive) in test [5]; 91.7% in test [6] (setting [9]); 95.8% in test [6] (setting [10]). For the same compound, the Her2 level in test [2] was 108% (inactive). Moreover, the differential viability (reversal) in test [6] (H69AR cells + 2 uM doxorubicin) was 4.16% (inactive). For the same compound, the inhibition in test [7] is -1.47% (inactive); in test [8], -3.44% (inactive).

`NC(=O)CSCc1ccc(Br)cc1`: the viability is 100% in test [1]; 100% (inactive) in test [3]; 98.6% (inactive) in test [4]; 108% (inactive) in test [5]; 108% in test [6] (setting [9]); 108% in test [6] (setting [10]). Besides, the Her2 level in test [2] was 91.5% (inactive). Moreover, the differential viability (reversal) in test [6] (H69AR cells + 2 uM doxorubicin) is 0.415% (inactive). Further, the inhibition in test [7] is -4.67% (inactive); in test [8] it was 2.62% (inactive).

As for `Cc1[nH]n(C(N)=S)c(=O)c1C(c1ccccc1)C(C#N)C#N` (stereo not given), the viability is 96.5% in test [1]; 96.5% (inactive) in test [3]; 70.8% (inactive) in test [4]; 91.6% (inactive) in test [5]; 92.4% in test [6] (setting [9]); 91.6% in test [6] (setting [10]). Also, in test [2], the Her2 level was 152% (inactive). Further, the differential viability (reversal) in test [6] (H69AR cells + 2 uM doxorubicin) is -0.72% (inactive). For the same compound, the inhibition in test [7] is 3.46% (inactive); in test [8], 20.2% (inactive).

As to `CC1Cc2ccccc2N1C(=O)c1cccnc1` (stereo not given), the viability in test [1] was 121%; in test [3], 121% (inactive); in test [4], 92.8% (inactive); in test [5], 98.1% (inactive); in test [6] (setting [9]) it was 96%; in test [6] (setting [10]), 98.1%. Moreover, in test [2], the Her2 level is 91.5% (inactive). Moreover, the differential viability (reversal) in test [6] (H69AR cells + 2 uM doxorubicin) was 2.02% (inactive). Also, the inhibition in test [7] was -2.21% (inactive); in test [8] it was -0.16% (inactive).

On to `Cc1ccc2c(c1)c1c3n2CC(=C2C(=O)OC(C)(C)OC2=O)NC3CCC1` (stereo not given), for which the viability in test [1] was 103%; in test [3] it was 103% (inactive); in test [4], 73.1% (inactive); in test [5] it was 94.6% (inactive); in test [6] (setting [9]), 85.3%; in test [6] (setting [10]), 94.6%. Moreover, the Her2 level in test [2] is 73% (inactive). The differential viability (reversal) in test [6] (H69AR cells + 2 uM doxorubicin) is 9.35% (inactive). The inhibition in test [7] was -4.67% (inactive); in test [8], -4.59% (inactive).
